Legend:
[1] = target: T1, 2-5A-dependent ribonuclease (Mus musculus) (UniProt Q05921); assay: Molar concentration required to displace 50% of the radiolabeled probe from 2-5A (Adenosine dependent endoribonuclease) in endonuclease-nitrocellulose complex
T1 sequence (whole entry): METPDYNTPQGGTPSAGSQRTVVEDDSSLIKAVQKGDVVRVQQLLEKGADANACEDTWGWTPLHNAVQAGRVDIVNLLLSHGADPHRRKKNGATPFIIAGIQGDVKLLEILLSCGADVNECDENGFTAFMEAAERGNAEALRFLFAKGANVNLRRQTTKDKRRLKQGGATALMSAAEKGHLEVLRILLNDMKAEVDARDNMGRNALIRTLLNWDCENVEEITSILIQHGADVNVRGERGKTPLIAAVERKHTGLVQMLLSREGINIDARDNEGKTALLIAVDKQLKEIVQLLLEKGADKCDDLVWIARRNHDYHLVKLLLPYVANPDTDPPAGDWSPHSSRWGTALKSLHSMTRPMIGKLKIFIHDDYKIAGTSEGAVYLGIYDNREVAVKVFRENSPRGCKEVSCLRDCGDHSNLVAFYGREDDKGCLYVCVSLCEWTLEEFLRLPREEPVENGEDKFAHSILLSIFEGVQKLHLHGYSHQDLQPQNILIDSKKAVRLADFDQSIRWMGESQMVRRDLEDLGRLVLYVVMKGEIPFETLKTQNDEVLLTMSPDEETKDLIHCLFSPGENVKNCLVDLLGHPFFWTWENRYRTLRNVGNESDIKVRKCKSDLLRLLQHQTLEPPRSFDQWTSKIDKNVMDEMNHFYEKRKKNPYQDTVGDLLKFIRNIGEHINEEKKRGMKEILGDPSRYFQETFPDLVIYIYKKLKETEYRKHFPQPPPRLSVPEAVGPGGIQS
Procedure, shortened: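 Radiobinding assay of Knight et al. on the 2-5A-dependent endoribonuclease from mouse L cells. Oligomer is added against the radiolabeled probe ppp5'A2'p5'A2'p5'A2'p5'A3'[³²P]p5'C3'p. The value is the oligomer concentration that prevents 50% of the added probe from binding the endonuclease.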

[2] = target: T1, 2-5A-dependent ribonuclease (Mus musculus); assay: Molar concentration needed to give 50% prevention of 2-5A (Adenosine dependent endoribonuclease)

| SMILES | Concentration [1] | Concentration [2] |
| --- | --- | --- |
| Nc1ncnc2c1ncn2C1O[C@H](COP(=O)(O)O[C@H]2C(n3cnc4c(N)ncnc43)O[C@H](COP(=O)(O)O[C@H]3C(n4cnc5c(N)ncnc54)O[C@H](COP(=O)(O)O[C@H]4C(n5cnc6c(N)ncnc65)O[C@H](COP(=O)(O)O[C@H]5C(n6cnc7c(N)ncnc76)O[C@H](COP(=O)(O)O[C@H]6C(n7cnc8c(N)ncnc87)O[C@H](COP(=O)(O)O)[C@H]6O)[C@H]5O)[C@H]4O)[C@H]3O)[C@H]2O)[C@@H](O)[C@H]1O (some centres undefined) | 1e-09 | – |
| Nc1ncnc2c1ncn2C1O[C@H](COP(=O)(O)O[C@H]2C(n3cnc4c(N)ncnc43)O[C@H](COP(=O)(O)O[C@H]3C(n4cnc5c(N)ncnc54)O[C@H](COP(=O)(O)O[C@H]4C(n5cnc6c(N)ncnc65)O[C@H](COP(=O)(O)O[C@H]5C(n6cnc7c(N)ncnc76)O[C@H](COP(=O)(O)O)[C@H]5O)[C@H]4O)[C@H]3O)[C@H]2O)[C@@H](O)[C@H]1O (some centres undefined) | 9e-10 | 5e-07 |
| Nc1ncnc2c1ncn2C1O[C@H](COP(=O)(O)O[C@H]2C(n3cnc4c(N)ncnc43)O[C@H](COP(=O)(O)O[C@H]3C(n4cnc5c(N)ncnc54)O[C@H](COP(=O)(O)O[C@H]4C(n5cnc6c(N)ncnc65)O[C@H](COP(=O)(O)O[C@H]5C(n6cnc7c(N)ncnc76)O[C@H](COP(=O)(O)O[C@H]6C(n7cnc8c(N)ncnc87)O[C@H](CO)[C@H]6O)[C@H]5O)[C@H]4O)[C@H]3O)[C@H]2O)[C@@H](O)[C@H]1O (some centres undefined) | 1.3e-08 | – |
| Nc1ncnc2c1ncn2[C@@H]1O[C@H](COP(=O)(O)O[C@@H]2[C@H](O)[C@@H](COP(=O)(O)O)O[C@H]2n2cnc3c(N)ncnc32)[C@@H](OP(=O)(O)O)[C@H]1O | 4e-06 | – |
| O=P(O)(O)OC[C@H]1OC(n2cnc3c(O)ncnc32)[C@H](OP(=O)(O)OC[C@H]2OC(n3cnc4c(O)ncnc43)[C@H](OP(=O)(O)OC[C@H]3OC(n4cnc5c(O)ncnc54)[C@H](O)[C@@H]3O)[C@@H]2O)[C@@H]1O (some centres undefined) | 3.3e-06 | > 0.0001 |
| O=c1ccn(C2O[C@H](COP(=O)(O)O[C@H]3C(n4ccc(=O)[nH]c4=O)O[C@H](COP(=O)(O)O[C@H]4C(n5ccc(=O)[nH]c5=O)O[C@H](COP(=O)(O)O)[C@H]4O)[C@H]3O)[C@@H](O)[C@H]2O)c(=O)[nH]1 (some centres undefined) | 1.1e-06 | > 0.0001 |
| Nc1ncnc2c1ncn2[C@@H]1O[C@H](COP(=O)(O)O[C@@H]2[C@H](O)[C@@H](COP(=O)(O)O)O[C@H]2n2cnc3c(N)ncnc32)[C@@H](O)[C@H]1OP(=O)(O)O | 4e-07 | – |
| Nc1ncnc2c1ncn2C1OC(CO)C(O)C1OP(=O)(O)OC[C@H]1OC(n2cnc3c(N)ncnc32)[C@H](O)[C@@H]1O (some centres undefined) | – | > 0.001 |
| Nc1ccn(C2O[C@H](COP(=O)(O)O[C@H]3C(n4ccc(N)nc4=O)O[C@H](COP(=O)(O)O[C@H]4C(n5ccc(N)nc5=O)O[C@H](COP(=O)(O)O)[C@H]4O)[C@H]3O)[C@@H](O)[C@H]2O)c(=O)n1 (some centres undefined) | 3.3e-06 | > 0.0001 |
| O=P(O)(O)OP(=O)(O)OP(=O)(O)OCC1OC(n2cnc3c(O)ncnc32)C(OP(=O)(O)OCC2OC(n3cnc4c(O)ncnc43)C(OP(=O)(O)OC[C@H]3OC(n4cnc5c(O)ncnc54)[C@H](O)[C@@H]3O)C2O)C1O (some centres undefined) | 2.6e-07 | > 0.00013 |
| Nc1ncnc2c1ncn2[C@@H]1O[C@H](COP(=O)(O)O[C@@H]2[C@H](O)[C@@H](COP(=O)(O)O[C@@H]3[C@H](O)[C@@H](COP(=O)(O)O)O[C@H]3n3cnc4c(N)ncnc43)O[C@H]2n2cnc3c(N)ncnc32)[C@@H](O)[C@H]1O (stereo in doubt; 11) | 2e-09 | – |
| Nc1ncnc2c1ncn2[C@@H]1O[C@H](COP(=O)(O)O[C@@H]2[C@H](O)[C@@H](COP(=O)(O)O[C@@H]3[C@H](O)[C@@H](COP(=O)(O)O[C@@H]4[C@H](O)[C@@H](COP(=O)(O)O)O[C@H]4n4cnc5c(N)ncnc54)O[C@H]3n3cnc4c(N)ncnc43)O[C@H]2n2cnc3c(N)ncnc32)[C@@H](O)[C@H]1O | 7e-10 | 1e-06 |
| Nc1ncnc2c1ncn2C1O[C@H](COP(=O)(O)O[C@H]2C(n3cnc4c(N)ncnc43)O[C@H](COP(=O)(O)O)[C@H]2O)[C@@H](O)[C@H]1O (some centres undefined) | 2e-05 | > 0.0002 |
| Nc1ncnc2c1ncn2C1O[C@H](COP(=O)(O)O[C@H]2C(n3cnc4c(N)ncnc43)O[C@H](COP(=O)(O)O[C@H]3C(n4cnc5c(N)ncnc54)O[C@H](COP(=O)(O)O[C@H]4C(n5cnc6c(N)ncnc65)O[C@H](COP(=O)(O)O[C@H]5C(n6cnc7c(N)ncnc76)O[C@H](CO)[C@H]5O)[C@H]4O)[C@H]3O)[C@H]2O)[C@@H](O)[C@H]1O (some centres undefined) | 1.3e-08 | 7e-06 |
| Nc1ncnc2c1ncn2[C@@H]1O[C@H](COP(=O)(O)O[C@@H]2[C@H](O)[C@@H](COP(=O)(O)O[C@@H]3[C@H](O)[C@@H](COP(=O)(O)O)O[C@H]3n3cnc4c(N)ncnc43)O[C@H]2n2cnc3c(N)ncnc32)[C@@H](O)[C@H]1O (stereo in doubt; 2) | 8e-10 | 1e-06 |
| Nc1ncnc2c1ncn2[C@@H]1O[C@H](COP(=O)(O)O[C@@H]2[C@H](O)[C@@H](COP(=O)(O)O[C@@H]3[C@H](O)[C@@H](COP(=O)(O)OP(=O)(O)OP(=O)(O)O)O[C@H]3n3cnc4c(N)ncnc43)O[C@H]2n2cnc3c(N)ncnc32)[C@@H](O)[C@H]1O | 5e-10 | – |
| Nc1ncnc2c1ncn2[C@@H]1O[C@H](COP(=O)(O)O[C@@H]2[C@H](O)[C@@H](COP(=O)(O)O[C@@H]3[C@H](O)[C@@H](CO)O[C@H]3n3cnc4c(N)ncnc43)O[C@H]2n2cnc3c(N)ncnc32)[C@@H](O)[C@H]1O | 8e-07 | > 0.0001 |
| Nc1ncnc2c1ncn2[C@@H]1O[C@H](COP(=O)(O)O[C@@H]2[C@H](O)[C@@H](COP(=O)(O)O[C@@H]3[C@H](O)[C@@H](COP(=O)(O)O[C@@H]4[C@H](O)[C@@H](CO)O[C@H]4n4cnc5c(N)ncnc54)O[C@H]3n3cnc4c(N)ncnc43)O[C@H]2n2cnc3c(N)ncnc32)[C@@H](O)[C@H]1O | 2.2e-08 | 1e-05 |
